According to publication PMC11888271 (bioRxiv, 2025):
Where “and” joins values, the source holds several entries; their conditions need not be identical. Equal entries are not always repeated. Peptide text beside a SMILES is read from it. * marks the point of attachment. Cbz = O=C(OCc1ccccc1)*; CH2F = FC*

Assays:
Type in all cases: biochemical
caspase-1 = molecular target: T1, caspase-1 (Homo sapiens, UniProt P29466); assay: In vitro inhibition assay, caspase-1
T1 sequence (P29466 120-297 limits assumed): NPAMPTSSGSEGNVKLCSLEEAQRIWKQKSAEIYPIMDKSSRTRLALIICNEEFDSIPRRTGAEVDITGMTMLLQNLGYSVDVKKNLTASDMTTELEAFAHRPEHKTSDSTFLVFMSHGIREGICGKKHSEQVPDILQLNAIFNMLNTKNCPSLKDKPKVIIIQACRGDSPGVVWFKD
T1 sequence (P29466 317-404 limits assumed): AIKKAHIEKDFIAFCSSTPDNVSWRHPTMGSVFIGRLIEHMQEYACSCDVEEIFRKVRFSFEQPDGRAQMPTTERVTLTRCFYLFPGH
Summary of the method: (§1)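 Recombinant caspase at 0.25 activity units/µL in pH 7 PIPES buffer (100 mM NaCl, 10 mM DTT, 1 mM EDTA, 0.1% CHAPS, 10% sucrose). Saturating AMC substrate: Ac-WEHD 200 µM (caspase-1, -5) or 1000 µM (-4, -11); Ac-DEVD 100 µM (-3, -6, -7), or 25 µM for -3/-7 with a pan-caspase FMK inhibitor. Fluorescence read every 5 min. Background-subtracted linear rates normalised to no-inhibitor; three runs pooled and fitted to Y=100/(1+X/IC50).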

caspase-3 = molecular target: T2, caspase-3 (Homo sapiens, UniProt P42574); assay: In vitro inhibition assay, caspase-3
T2 sequence (P42574 29-175 limits assumed): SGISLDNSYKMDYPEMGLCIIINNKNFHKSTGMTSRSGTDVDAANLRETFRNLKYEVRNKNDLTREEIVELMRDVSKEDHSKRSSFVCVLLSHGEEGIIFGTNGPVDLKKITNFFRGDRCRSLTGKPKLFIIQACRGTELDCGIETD
T2 sequence (P42574 176-277 limits assumed): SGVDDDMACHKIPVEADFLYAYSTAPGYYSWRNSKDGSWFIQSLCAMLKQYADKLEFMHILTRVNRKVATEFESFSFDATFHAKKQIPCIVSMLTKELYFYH
Summary of the method: as §1

caspase-4 = molecular target: T3, caspase-4 (Homo sapiens, UniProt P49662); assay: In vitro inhibition assay, caspase-4
T3 sequence (P49662 81-270 limits assumed): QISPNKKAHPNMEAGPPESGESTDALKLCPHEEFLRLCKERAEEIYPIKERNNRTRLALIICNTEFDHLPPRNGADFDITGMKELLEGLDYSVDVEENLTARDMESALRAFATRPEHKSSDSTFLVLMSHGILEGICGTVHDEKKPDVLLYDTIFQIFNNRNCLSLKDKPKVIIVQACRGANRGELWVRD
T3 sequence (P49662 290-377 limits assumed): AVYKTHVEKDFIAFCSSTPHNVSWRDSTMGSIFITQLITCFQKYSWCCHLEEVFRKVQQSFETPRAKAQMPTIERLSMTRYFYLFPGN
Summary of the method: as §1

caspase-5 = molecular target: T4, caspase-5 (Homo sapiens, UniProt P51878); assay: In vitro inhibition assay, caspase-5
T4 sequence (P51878 137-327 limits assumed): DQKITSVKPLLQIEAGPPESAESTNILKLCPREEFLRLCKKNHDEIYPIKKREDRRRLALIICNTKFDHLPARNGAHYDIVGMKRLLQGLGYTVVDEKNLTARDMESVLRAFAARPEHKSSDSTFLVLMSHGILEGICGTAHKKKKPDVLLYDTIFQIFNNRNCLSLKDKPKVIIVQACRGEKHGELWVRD
T4 sequence (P51878 347-434 limits assumed): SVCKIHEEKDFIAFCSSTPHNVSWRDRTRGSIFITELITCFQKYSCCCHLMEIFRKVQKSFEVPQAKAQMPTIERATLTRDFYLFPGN
Summary of the method: as §1

caspase-6 = molecular target: T5, caspase-6 (Homo sapiens, UniProt P55212); assay: In vitro inhibition assay, caspase-6
T5 sequence (P55212 24-179 limits assumed): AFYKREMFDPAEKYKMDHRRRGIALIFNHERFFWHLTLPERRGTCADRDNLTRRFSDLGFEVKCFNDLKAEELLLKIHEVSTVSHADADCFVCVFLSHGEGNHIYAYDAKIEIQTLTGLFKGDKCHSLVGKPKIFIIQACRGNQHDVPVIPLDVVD
T5 sequence (P55212 194-293 limits assumed): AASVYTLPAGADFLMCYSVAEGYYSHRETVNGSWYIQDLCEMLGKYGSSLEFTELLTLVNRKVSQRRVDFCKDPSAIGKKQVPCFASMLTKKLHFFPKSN
Summary of the method: as §1

caspase-7 = molecular target: T6, caspase-7 (Homo sapiens, UniProt P55210); assay: In vitro inhibition assay, caspase-7
T6 sequence (P55210 24-198 limits assumed): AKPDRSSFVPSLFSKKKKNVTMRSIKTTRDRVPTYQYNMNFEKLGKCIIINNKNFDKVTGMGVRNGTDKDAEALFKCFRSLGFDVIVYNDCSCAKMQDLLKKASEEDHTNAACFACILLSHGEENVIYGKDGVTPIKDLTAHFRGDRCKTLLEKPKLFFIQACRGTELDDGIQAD
T6 sequence (P55210 207-303 limits assumed): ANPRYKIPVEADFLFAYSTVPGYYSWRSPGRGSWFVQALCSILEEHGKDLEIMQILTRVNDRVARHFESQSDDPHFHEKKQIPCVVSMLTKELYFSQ
Summary of the method: as §1

caspase-8 = caspase-8 (Homo sapiens, UniProt Q14790); assay: In vitro inhibition assay, caspase-8; conditions: IC50, caspase-8, 0.25 activity units/μL, 200 μM Ac-LEHD-AMC substrate
caspase-9 = molecular target: T7, caspase-9 (Homo sapiens, UniProt P55211); assay: In vitro inhibition assay, caspase-9; conditions: IC50, caspase-9 (different preparation), 1 activity unit/μL, 200 μM Ac-LEHD-AMC substrate
T7 sequence (P55211 1-315 limits assumed): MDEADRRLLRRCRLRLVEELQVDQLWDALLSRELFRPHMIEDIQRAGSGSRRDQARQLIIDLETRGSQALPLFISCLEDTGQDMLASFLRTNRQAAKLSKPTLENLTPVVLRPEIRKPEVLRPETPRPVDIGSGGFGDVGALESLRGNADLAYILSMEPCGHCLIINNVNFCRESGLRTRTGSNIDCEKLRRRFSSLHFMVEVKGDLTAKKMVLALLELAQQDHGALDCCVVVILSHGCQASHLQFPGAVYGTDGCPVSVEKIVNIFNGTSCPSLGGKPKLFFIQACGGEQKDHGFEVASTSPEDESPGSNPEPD
T7 sequence (P55211 331-416 limits assumed): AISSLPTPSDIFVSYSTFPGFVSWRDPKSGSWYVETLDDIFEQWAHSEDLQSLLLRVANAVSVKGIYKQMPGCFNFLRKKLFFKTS

caspase-10 = molecular target: T8, caspase-10 (Homo sapiens, UniProt Q92851); assay: In vitro inhibition assay, caspase-10; conditions: IC50, caspase-10, 0.25 activity units/μL, 200 μM Ac-LEHD-AMC substrate
T8 sequence (Q92851 220-415 limits assumed): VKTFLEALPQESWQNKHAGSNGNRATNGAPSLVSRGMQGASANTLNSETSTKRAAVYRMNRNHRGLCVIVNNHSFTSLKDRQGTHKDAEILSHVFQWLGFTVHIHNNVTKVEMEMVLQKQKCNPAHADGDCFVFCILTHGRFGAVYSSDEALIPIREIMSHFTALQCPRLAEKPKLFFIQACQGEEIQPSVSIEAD
T8 sequence (Q92851 416-521 limits assumed): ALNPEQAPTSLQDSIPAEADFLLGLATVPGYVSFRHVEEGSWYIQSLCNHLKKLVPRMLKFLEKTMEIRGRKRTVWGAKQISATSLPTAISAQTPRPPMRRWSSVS

caspase-11 = molecular target: T9, caspase-11 (Mus musculus, UniProt P70343); assay: In vitro inhibition assay, caspase-11
T9 sequence (P70343 81-266 limits assumed): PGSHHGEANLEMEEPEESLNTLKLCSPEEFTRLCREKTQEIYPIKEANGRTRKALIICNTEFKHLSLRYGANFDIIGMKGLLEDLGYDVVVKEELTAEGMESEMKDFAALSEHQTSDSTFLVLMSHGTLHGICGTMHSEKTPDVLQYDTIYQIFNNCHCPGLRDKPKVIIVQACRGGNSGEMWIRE
T9 sequence (P70343 286-373 limits assumed): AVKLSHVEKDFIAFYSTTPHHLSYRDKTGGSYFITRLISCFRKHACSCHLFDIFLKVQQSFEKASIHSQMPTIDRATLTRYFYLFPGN
Summary of the method: as §1

Chain of caspase-8 (Q14790 217-374 limits assumed): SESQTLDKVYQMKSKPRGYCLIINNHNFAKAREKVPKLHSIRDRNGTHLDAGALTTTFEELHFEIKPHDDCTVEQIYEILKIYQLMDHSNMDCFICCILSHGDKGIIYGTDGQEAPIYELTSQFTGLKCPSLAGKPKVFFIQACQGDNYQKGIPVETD
Chain of caspase-8 (Q14790 385-479 limits assumed): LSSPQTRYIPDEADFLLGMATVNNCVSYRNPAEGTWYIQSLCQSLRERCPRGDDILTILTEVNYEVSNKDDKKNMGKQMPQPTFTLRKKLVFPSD

SMILES | IC50 (caspase-1) [µM] | IC50 (caspase-3) [µM] | IC50 (caspase-4) [µM] | IC50 (caspase-5) [µM] | IC50 (caspase-6) [µM] | IC50 (caspase-7) [µM] | IC50 (caspase-8) | IC50 (caspase-9) | IC50 (caspase-10) | IC50 (caspase-11) [µM]
CCO[C@@H]1OC(=O)C[C@@H]1NC(=O)[C@@H]1CCCN1C(=O)[C@@H](NC(=O)c1ccc(N)c(Cl)c1)C(C)(C)C [VX-765, (S)-1-((S)-2-{[1-(4-amino-3-chloro-phenyl)-methanoyl]-amino}-3,3-dimethyl-butanoyl)-pyrrolidine-2-carboxylic acid ((2R,3S)-2-ethoxy-5-oxo-tetrahydro-furan-3-yl)-amide] | 0.53 ± 0.09 | > 100 | 30.1 ± 2.67 | 19.5 ± 1.37 | > 100 | > 100 | 1 µM and 1.02 µM | 4 µM and 4.01 µM | 42 µM and 42.3 µM | 81 ± 2.77
CC[C@H](C)[C@H](NC(=O)OCc1ccccc1)C(=O)N[C@@H](CCC(=O)OC)C(=O)N[C@H](C(=O)N[C@@H](CC(=O)OC)C(=O)CF)[C@@H](C)O [z-IETD-FMK] (Cbz-IE(OMe)TD(OMe)-CH2F) | 5.72 ± 0.47 | 1.88 ± 0.26 |  | 19.9 ± 1.19 | 0.06 ± 0.04 | 2.63 ± 0.54 | 0.35 ± 0.1 µM | 3.7 µM and 3.65 µM | 5.76 ± 1.1 µM | 
COC(=O)CC[C@H](NC(=O)[C@H](CC(C)C)NC(=O)OCc1ccccc1)C(=O)N[C@@H](Cc1c[nH]cn1)C(=O)N[C@@H](CC(=O)OC)C(=O)CF [z-LEHD-FMK] (Cbz-LE(OMe)HD(OMe)-CH2F) | 0.82 ± 0.13 | 1.07 ± 0.18 |  | 2.31 ± 0.31 | 0.11 ± 0.06 | 3.9 ± 0.29 | 0.07 ± 0.01 µM | 1.5 µM and 1.58 µM | 3.59 ± 1.27 µM | 
